ChEMBL document CHEMBL1140997 (Bioorg Med Chem, 2009)

Tests used:
[1] = Inhibition of TNFalpha induced NF-kappaB activation in human 293 cells after 24 hrs by luciferase reporter gene assay; assay type: cell-based; details: HEK293, 24 h
Method in brief: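 Cells incubated 24 h with TNFα (20 ng/ml) and test compounds, PBS-washed, lysed 10 min, luciferase read. Screen at 20 µg/ml; active compounds then run as dose-response in duplicate. Values are % of TNFα-treated control; IC50 from five serial dilutions, mean of two experiments.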

[2] = target: Prostaglandin G/H synthase 1 (Homo sapiens, UniProt P23219); assay: Inhibition of COX1
Method in brief: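 Reaction in 100 mM Tris-HCl pH 8.0 containing 1 µM heme, 500 µM phenol and 300 µM epinephrine, with enough COX-1 to make 150 ng/ml PGE2. Started with arachidonic acid (10 µM final), 10 min at room temperature, stopped into indomethacin. PGE2 measured by ELISA against a PGE2 standard curve. Values are % of solvent control; IC50 from four serial dilutions, mean of two experiments.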

[3] = target: T1, Prostaglandin G/H synthase 2 (Homo sapiens, UniProt P35354); assay: Inhibition of COX2
T1 sequence (P35354 whole entry): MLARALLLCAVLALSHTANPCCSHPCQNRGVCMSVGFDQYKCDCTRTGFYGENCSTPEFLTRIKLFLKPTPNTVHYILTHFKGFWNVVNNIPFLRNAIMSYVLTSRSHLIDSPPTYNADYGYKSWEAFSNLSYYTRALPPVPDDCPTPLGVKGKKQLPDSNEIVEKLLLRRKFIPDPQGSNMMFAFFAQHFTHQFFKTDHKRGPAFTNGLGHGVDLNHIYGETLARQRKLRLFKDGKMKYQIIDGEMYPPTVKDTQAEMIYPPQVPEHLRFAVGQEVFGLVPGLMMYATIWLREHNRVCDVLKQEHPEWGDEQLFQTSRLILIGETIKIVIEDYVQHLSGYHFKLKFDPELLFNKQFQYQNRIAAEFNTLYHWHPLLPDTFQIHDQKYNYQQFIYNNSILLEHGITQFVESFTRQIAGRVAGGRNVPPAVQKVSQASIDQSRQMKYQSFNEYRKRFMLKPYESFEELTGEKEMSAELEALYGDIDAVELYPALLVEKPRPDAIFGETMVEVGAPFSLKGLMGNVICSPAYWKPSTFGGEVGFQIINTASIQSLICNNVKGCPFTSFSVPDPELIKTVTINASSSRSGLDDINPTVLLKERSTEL

Prostaglandin G/H synthase 1, sequence (P23219 whole entry): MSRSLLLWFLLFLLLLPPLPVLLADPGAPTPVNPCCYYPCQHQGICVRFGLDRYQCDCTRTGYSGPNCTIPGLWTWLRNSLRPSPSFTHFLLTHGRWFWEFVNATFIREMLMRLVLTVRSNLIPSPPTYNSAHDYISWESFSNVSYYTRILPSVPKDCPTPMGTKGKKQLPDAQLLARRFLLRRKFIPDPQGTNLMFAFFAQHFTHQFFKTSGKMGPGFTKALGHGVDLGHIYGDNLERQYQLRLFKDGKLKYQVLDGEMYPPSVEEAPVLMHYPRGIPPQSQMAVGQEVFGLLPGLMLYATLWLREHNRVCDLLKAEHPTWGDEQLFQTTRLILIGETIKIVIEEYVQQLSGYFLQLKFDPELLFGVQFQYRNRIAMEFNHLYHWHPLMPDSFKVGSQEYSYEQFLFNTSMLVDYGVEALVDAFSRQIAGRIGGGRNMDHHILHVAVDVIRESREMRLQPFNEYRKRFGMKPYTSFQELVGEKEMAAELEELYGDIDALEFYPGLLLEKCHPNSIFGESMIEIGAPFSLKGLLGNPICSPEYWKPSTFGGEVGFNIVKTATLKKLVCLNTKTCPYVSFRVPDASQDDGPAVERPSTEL

Compound	IC50 [1] [µM]	IC50 [2] [µM]	IC50 [3] [µM]
COc1cc(/C=C/c2ccc(F)cc2)cc(OC)c1	37.5		
COc1cc(/C=C/c2ccc([N+](=O)[O-])cc2)cc(OC)c1		10	5.94
COc1ccc(/C=C/c2ccc(O)c(O)c2)cc1	12.2		
COc1ccc(/C=C/c2ccc(OC)c(OC)c2)cc1	52		
Oc1ccc(/C=C/c2ccc(O)c(O)c2)cc1	12.7		
COc1cc(/C=C(/c2ccc(F)cc2)C(F)(F)F)cc(OC)c1	39	3	
CC/C(=C\c1ccc(C(F)(F)F)cc1)c1cc(O)cc(O)c1		0.99	
C/C(=C\c1ccc(O)c(O)c1)c1ccc(Cl)cc1	37.5		
Oc1cc(O)cc(/C=C/c2ccc(F)cc2)c1	52.1	51.3	
COc1ccc(/C=C/c2cccc(F)c2)cc1OC	38.8	3.2	
Oc1ccc(/C=C/c2cccc(F)c2)cc1O	10.3	11.5	
C/C(=C\c1cc(O)cc(O)c1)c1cccc(F)c1		4.9	2.54
CC/C(=C\c1ccc(N(C)C)cc1)c1cc(O)cc(O)c1		7.4	2.2
CC/C(=C\c1cc(OC)cc(OC)c1)c1ccc(OC)c(OC)c1	27.2		
CC/C(=C\c1cc(O)cc(O)c1)c1ccc(Cl)cc1	38.3	11.6	
CC/C(=C\c1cc(O)cc(O)c1)c1cccc(F)c1	25.7	3.5	17.7
CC/C(=C\c1cc(O)cc(O)c1)c1ccc(N(C)C)cc1		30.5	14.8
COc1cc(/C=C/c2ccc3ccccc3c2)cc(OC)c1	18.8		
COc1cccc(/C=C/c2ccc(OC)c(OC)c2)c1	17.3		

Compound	IC50 [1] [µM]	IC50 [2] [µM]	IC50 [3] [µM]
Oc1ccc(/C=C/c2ccc(F)cc2)cc1O	17.9		
COc1ccc(/C=C/c2ccc(N(C)C)cc2)cc1OC	34.7		
C/C(=C\c1cc(O)cc(O)c1)c1ccc(O)cc1		1.9	1.57
C/C(=C\c1cc(O)cc(O)c1)c1ccc(C(F)(F)F)cc1	34.2	0.97	
Oc1ccc(/C=C/c2ccc(C(F)(F)F)cc2)cc1O	14.8		
Oc1ccc(/C=C/c2ccc3ccccc3c2)cc1O	6.91		
COc1ccc(/C(=C/c2cc(OC)cc(OC)c2)C(F)(F)F)cc1	37.8		
COc1ccc(/C=C(/c2cc(OC)cc(OC)c2)C(F)(F)F)cc1		7.8	
COc1ccc(/C(C)=C/c2cc(O)cc(O)c2)cc1	35.2	12.4	16
COc1ccc(/C(C)=C/c2cc(OC)cc(OC)c2)cc1	27.1		
COc1ccc(/C(C)=C/c2ccc3ccccc3c2)cc1	48.2		
COc1ccc(/C(C)=C/c2cc(O)cc(O)c2)cc1OC	13.1	11.4	
C/C(=C\c1cc(O)cc(O)c1)c1ccc(Cl)cc1	39.2	5.3	
C/C(=C\c1ccc(C(F)(F)F)cc1)c1ccc(O)c(O)c1			1.74
C/C(=C\c1ccc2ccccc2c1)c1cc(O)cc(O)c1	42.3		
Oc1cc(O)cc(/C=C/c2ccc3ccccc3c2)c1		18.4	
C/C(=C\c1ccc(C(F)(F)F)cc1)c1cc(O)cc(O)c1		10.9	
CC/C(=C\c1cccc(F)c1)c1cc(O)cc(O)c1		5.4	
C/C(=C\c1ccc(N(C)C)cc1)c1cc(O)cc(O)c1		10.7	1.74

Compound	IC50 [1] [µM]	IC50 [2] [µM]	IC50 [3] [µM]
COc1cc(/C=C(/c2cccc(C(F)(F)F)c2)C(F)(F)F)cc(OC)c1	31.9		
COc1ccc(/C=C(/c2cccc(C(F)(F)F)c2)C(F)(F)F)cc1OC	25.5		
Oc1cc(O)cc(/C=C/c2cccc(F)c2)c1		16.5	0.82
Oc1cc(O)cc(/C=C/c2ccc(C(F)(F)F)cc2)c1	12.9	29.7	
O=[N+]([O-])c1ccc(/C=C/c2cc(O)cc(O)c2)cc1		2.2	31.6
CN(C)c1ccc(/C=C/c2cc(O)cc(O)c2)cc1		17.8	
C/C(=C\c1ccc(C(F)(F)F)cc1)c1ccc(O)cc1		36.3	0.47
C/C(=C\c1ccc(O)cc1)c1cc(O)cc(O)c1	26.2	1.9	1.78
COc1ccc(/C=C(\C)c2cc(O)cc(O)c2)cc1OC		10.6	12.8
C/C(=C\c1ccc(O)c(O)c1)c1ccc(O)cc1	21.3		
COc1cc(/C=C(\C)c2ccc(C(F)(F)F)cc2)cc(OC)c1		32.6	
C/C(=C\c1cccc(F)c1)c1cc(O)cc(O)c1		10.5	
CC/C(=C\c1cc(O)cc(O)c1)c1ccc2ccccc2c1		0.17	3.3
CC/C(=C\c1ccc(OC)c(OC)c1)c1cc(O)cc(O)c1		9.7	
COc1cc(/C=C/c2ccc(O)cc2)cc(OC)c1 [PTEROSTILBENE]	19.5	0.7	0.82
COc1ccc(/C=C/c2cc(O)cc(O)c2)cc1 [RESVERATROL 4'-METHYL ETHER]		25.8	19.6
Oc1ccc(/C=C/c2cc(O)cc(O)c2)cc1 [RESVERATROL]	16.1		
COc1ccc(/C=C/c2cc(OC)cc(OC)c2)cc1 [TRISMETHOXYRESVERATROL]	28.3		
